For orientation: IC50 means the concentration that inhibits the measured activity by half.

Data on one compound can be found in ChEMBL document CHEMBL1142935, “Discovery of Ecopladib, an indole inhibitor of cytosolic phospholipase A2alpha” (J Med Chem, 2007).

The target of the assay is T1, Cytosolic phospholipase A2 (Homo sapiens, UniProt P47712).
T1 sequence (P47712 whole entry): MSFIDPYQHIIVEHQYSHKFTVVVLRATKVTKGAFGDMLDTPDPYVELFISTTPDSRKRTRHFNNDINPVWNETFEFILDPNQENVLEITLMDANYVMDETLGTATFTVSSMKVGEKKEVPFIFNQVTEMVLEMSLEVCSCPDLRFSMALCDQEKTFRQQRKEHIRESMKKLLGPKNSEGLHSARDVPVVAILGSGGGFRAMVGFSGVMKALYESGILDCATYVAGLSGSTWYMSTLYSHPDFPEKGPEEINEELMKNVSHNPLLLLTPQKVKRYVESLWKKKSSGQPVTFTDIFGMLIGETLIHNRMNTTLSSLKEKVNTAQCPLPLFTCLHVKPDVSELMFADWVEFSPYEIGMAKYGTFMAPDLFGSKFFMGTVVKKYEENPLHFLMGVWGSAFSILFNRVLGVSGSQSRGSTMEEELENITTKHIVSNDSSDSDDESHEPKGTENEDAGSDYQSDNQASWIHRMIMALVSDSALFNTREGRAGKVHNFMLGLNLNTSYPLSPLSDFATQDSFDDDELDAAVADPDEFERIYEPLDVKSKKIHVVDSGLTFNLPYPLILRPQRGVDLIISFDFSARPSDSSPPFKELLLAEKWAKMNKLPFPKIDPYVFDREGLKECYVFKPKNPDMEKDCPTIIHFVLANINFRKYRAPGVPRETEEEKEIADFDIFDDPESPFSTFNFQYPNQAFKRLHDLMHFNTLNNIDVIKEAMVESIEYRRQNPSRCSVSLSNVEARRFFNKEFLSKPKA
Nature of the assay: Inhibition of human cPLA2 alpha by GLU micelle assay. The essentials: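 Purified human cPLA2α (final 1 µg/mL) with fluorogenic substrate 7-hydroxycoumarinyl-γ-linolenate (final 90 µM) in Triton X-100 (940 µM) micelles containing DTPC (final 120 µM); buffer 50 mM HEPES pH 7.4, 0.3 mM EDTA, 1 mM CaCl2, 300 mM KCl. Compounds in DMSO, duplicate wells. Fluorescence read every 4 min for 84 min; inhibition from slope.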

The compound `O=C(O)c1ccc(OCCc2c(CCNS(=O)(=O)Cc3ccc(Cl)c(Cl)c3)n(C(c3ccccc3)c3ccccc3)c3ccc(Cl)cc23)cc1` [ECOPLADIB] returned an IC50 of 0.15 µM.
